From ChEMBL document CHEMBL1649165, “Activity profile in vitro of micafungin against Spanish clinical isolates of common and emerging species of yeasts and molds” (2009)
≈ marks a conversion by molar mass, not a printed value.

Columns and labels:
Assay type in all cases: functional
Candida parapsilosis = experiment: Antimicrobial activity against Candida parapsilosis by broth microdilution method; details: Lodderomyces parapsilosis
Outline: (§1)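 Clinical isolates from human patients, tested by broth microdilution using the AFST-EUCAST reference procedure for fermentative yeasts. The MIC was read per that reference method.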

Candida tropicalis = experiment: Antimicrobial activity against Candida tropicalis by broth microdilution method; outline: as §1
[1] = tested on: Meyerozyma guilliermondii; experiment: Antimicrobial activity against Candida guilliermondii by broth microdilution method; outline: as §1
Kluyveromyces marxianus = experiment: Antimicrobial activity against Candida kefyr by broth microdilution method; outline: as §1
Debaryomyces hansenii = experiment: Antimicrobial activity against Candida famata by broth microdilution method; outline: as §1
Torulaspora delbrueckii = experiment: Antimicrobial activity against Candida coliculosa by broth microdilution method; outline: as §1
[Candida] intermedia = Antimicrobial activity against Candida intermedia by broth microdilution method; details: Sungouiella intermedia; outline: as §1
[2] = tested on: Kazachstania pintolopesii; experiment: Antimicrobial activity against Candida pintolopesii by broth microdilution method; details: Arxiozyma pintolopesii; outline: as §1
[Candida] zeylanoides = Antimicrobial activity against Candida zeylanoides by broth microdilution method; details: Dujonia zeylanoides; outline: as §1
Saccharomyces cerevisiae = experiment: Antimicrobial activity against Saccharomyces cerevisiae by broth microdilution method
Yarrowia lipolytica = experiment: Antimicrobial activity against Yarrowia lipolytica by broth microdilution method
[3] = tested on: Cryptococcus deneoformans; experiment: Antimicrobial activity against Cryptococcus neoformans var. neoformans by broth microdilution method
Outline: (§2)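 Clinical isolates of nonfermentative yeasts, tested by broth microdilution following EUCAST recommendations. The only change from that method was a minor modification to improve growth.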

Trichosporon dermatis = experiment: Antimicrobial activity against Trichosporon dermatis by broth microdilution method; details: Cutaneotrichosporon dermatis
Outline: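 Nonfermentative yeast clinical isolates (Rhodotorula, Trichosporon) tested by broth microdilution. The EUCAST yeast recommendations were followed strictly, with one minor modification to improve growth. MIC was read as the endpoint.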

Naganishia albida = experiment: Antimicrobial activity against Cryptococcus albidus by broth microdilution method; outline: as §2
Papiliotrema laurentii = experiment: Antimicrobial activity against Cryptococcus laurentii by broth microdilution method; outline: as §2
Trichosporon domesticum = experiment: Antimicrobial activity against Trichosporon mycotoxinivorans by broth microdilution method; details: Apiotrichum domesticum
Outline: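 Spanish human clinical isolates were tested as nonfermentative yeasts by broth microdilution. The method strictly followed the EUCAST recommendations, with a minor modification to improve growth, and the read-out was the MIC.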

Aspergillus niger = experiment: Antimicrobial activity against Aspergillus niger by broth microdilution method
Outline: (§3)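 Clinical mould isolates, tested by broth microdilution using the AFST-EUCAST reference method for filamentous fungi. For echinocandins, the endpoint was the minimum effective concentration: the lowest drug concentration giving aberrant hyphal growth, read with an inverted microscope.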

Aspergillus sydowii = experiment: Antimicrobial activity against Aspergillus sydowii by broth microdilution method; outline: as §3
Aspergillus ustus = experiment: Antimicrobial activity against Aspergillus ustus by broth microdilution method; outline: as §3
Fennellia nivea = experiment: Antimicrobial activity against Aspergillus niveus by broth microdilution method; outline: as §3
Aspergillus sclerotiorum = experiment: Antimicrobial activity against Aspergillus sclerotiorum by broth microdilution method; outline: as §3
Aspergillus = experiment: Antimicrobial activity against Aspergillus spp. by broth microdilution method; outline: as §3
Penicillium = experiment: Antimicrobial activity against Penicillium spp. by broth microdilution method
Outline: (§4)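 Filamentous fungus clinical isolates tested by the AFST-EUCAST reference broth microdilution method for moulds. For echinocandins, the endpoint was the minimum effective concentration: the lowest drug concentration giving aberrant hyphal growth, read with an inverted microscope.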

Fusarium proliferatum = experiment: Antimicrobial activity against Fusarium proliferatum by broth microdilution method; outline: as §3
Fusarium oxysporum = experiment: Antimicrobial activity against Fusarium oxysporum by broth microdilution method; outline: as §3
Fusarium verticillioides = experiment: Antimicrobial activity against Fusarium verticillioides by broth microdilution method; outline: as §4
Paecilomyces lilacinus = experiment: Antimicrobial activity against Paecilomyces lilacinus by broth microdilution method; details: Purpureocillium lilacinum; outline: as §4
Acremonium sp. = experiment: Antimicrobial activity against Acremonium sp.by broth microdilution method; outline: as §3
Trichoderma = experiment: Antimicrobial activity against Trichoderma spp. by broth microdilution method; outline: as §4
[4] = Antimicrobial activity against Hormographiella aspergillata by broth microdilution method; details: Coprinopsis cinerea; outline: as §4
Fusarium reticulatum = experiment: Antimicrobial activity against Fusarium reticulatum by broth microdilution method; outline: as §4
Neurospora sitophila = experiment: Antimicrobial activity against Chrysonilia sitophila by broth microdilution method; outline: as §3
Lewia infectoria = experiment: Antimicrobial activity against Alternaria infectoria by broth microdilution method; outline: as §3
Exophiala dermatitidis = experiment: Antimicrobial activity against Exophiala dermatitidis by broth microdilution method
Aureobasidium pullulans = experiment: Antimicrobial activity against Aureobasidium pullulans by broth microdilution method
Hortaea werneckii = experiment: Antimicrobial activity against Hortaea werneckii by broth microdilution method
Cladosporium = experiment: Antimicrobial activity against Cladosporium spp. by broth microdilution method; outline: as §3
Scytalidium hyalinum = experiment: Antimicrobial activity against Scytalidium hyalinum by broth microdilution method; details: Neoscytalidium hyalinum; outline: as §4
Lichtheimia corymbifera = experiment: Antimicrobial activity against Mycocladus corymbiferus by broth microdilution method; outline: as §4
[5] = Antimicrobial activity against Rhizopus microsporus by broth microdilution method; outline: as §4
Rhizomucor = experiment: Antimicrobial activity against Rhizomucor spp.by broth microdilution method; outline: as §4
Saksenaea vasiformis = experiment: Antimicrobial activity against Saksenaea vasiformis by broth microdilution method; outline: as §4
Exophiala jeanselmei = experiment: Antimicrobial activity against Exophiala jeanselmei by broth microdilution method
Beauveria bassiana = experiment: Antimicrobial activity against Beauveria bassiana by broth microdilution method; outline: as §3

C[C@@H](c1ncncc1F)[C@](O)(Cn1cncn1)c1ccc(F)cc1F [VORICONAZOLE]
MIC50 (Candida parapsilosis): 0.02 µg/mL (≈ 0.0573 µM)
MIC90 (Candida parapsilosis): 0.02 µg/mL (≈ 0.0573 µM)
MIC50 (Candida tropicalis): 0.03 µg/mL (≈ 0.0859 µM)
MIC90 (Candida tropicalis): 0.12 µg/mL (≈ 0.344 µM)
MIC50 [1]: 0.12 µg/mL (≈ 0.344 µM)
MIC90 [1]: > 8 µg/mL
MIC50 (Kluyveromyces marxianus): 0.02 µg/mL (≈ 0.0573 µM)
MIC90 (Kluyveromyces marxianus): 0.02 µg/mL (≈ 0.0573 µM)
MIC50 (Debaryomyces hansenii): 0.12 µg/mL (≈ 0.344 µM)
MIC90 (Debaryomyces hansenii): > 8 µg/mL
MIC50 (Torulaspora delbrueckii): 0.12 µg/mL (≈ 0.344 µM)
MIC90 (Torulaspora delbrueckii): > 8 µg/mL
MIC50 ([Candida] intermedia): 0.12 µg/mL (≈ 0.344 µM)
MIC90 ([Candida] intermedia): > 8 µg/mL
MIC50 [2]: 0.12 µg/mL (≈ 0.344 µM)
MIC90 [2]: > 8 µg/mL
MIC50 ([Candida] zeylanoides): 0.12 µg/mL (≈ 0.344 µM)
MIC90 ([Candida] zeylanoides): > 8 µg/mL
MIC50 (Saccharomyces cerevisiae): 0.06 µg/mL (≈ 0.172 µM)
MIC90 (Saccharomyces cerevisiae): 0.5 µg/mL (≈ 1.43 µM)
MIC50 (Yarrowia lipolytica): 0.5 µg/mL (≈ 1.43 µM)
MIC90 (Yarrowia lipolytica): 2 µg/mL (≈ 5.73 µM)
MIC50 [3]: 0.12 µg/mL (≈ 0.344 µM)
MIC90 [3]: 0.5 µg/mL (≈ 1.43 µM)
MIC50 (Trichosporon dermatis): 0.5 µg/mL (≈ 1.43 µM)
MIC90 (Trichosporon dermatis): > 8 µg/mL
MIC50 (Naganishia albida): 0.5 µg/mL (≈ 1.43 µM)
MIC90 (Naganishia albida): > 8 µg/mL
MIC50 (Papiliotrema laurentii): 0.5 µg/mL (≈ 1.43 µM)
MIC90 (Papiliotrema laurentii): > 8 µg/mL
MIC50 (Trichosporon domesticum): 0.5 µg/mL (≈ 1.43 µM)
MIC90 (Trichosporon domesticum): > 8 µg/mL
MIC50 (Aspergillus niger): 1 µg/mL (≈ 2.86 µM)
MIC90 (Aspergillus niger): 2 µg/mL (≈ 5.73 µM)
MIC50 (Aspergillus sydowii): 1 µg/mL (≈ 2.86 µM)
MIC90 (Aspergillus sydowii): 2 µg/mL (≈ 5.73 µM)
MIC50 (Aspergillus ustus): 0.25 µg/mL (≈ 0.716 µM)
MIC90 (Aspergillus ustus): > 8 µg/mL
MIC50 (Fennellia nivea): 0.25 µg/mL (≈ 0.716 µM)
MIC90 (Fennellia nivea): > 8 µg/mL
MIC50 (Aspergillus sclerotiorum): 0.25 µg/mL (≈ 0.716 µM)
MIC90 (Aspergillus sclerotiorum): > 8 µg/mL
MIC50 (Aspergillus): 0.25 µg/mL (≈ 0.716 µM)
MIC90 (Aspergillus): > 8 µg/mL
MIC50 (Penicillium): 2 µg/mL (≈ 5.73 µM)
MIC90 (Penicillium): 8 µg/mL (≈ 22.9 µM)
MIC50 (Fusarium proliferatum): 8 µg/mL (≈ 22.9 µM)
MIC90 (Fusarium proliferatum): 8 µg/mL (≈ 22.9 µM)
MIC50 (Fusarium oxysporum): 4 µg/mL (≈ 11.5 µM)
MIC90 (Fusarium oxysporum): > 8 µg/mL
MIC50 (Fusarium verticillioides): 8 µg/mL (≈ 22.9 µM)
MIC90 (Fusarium verticillioides): > 8 µg/mL
MIC50 (Paecilomyces lilacinus): 0.5 µg/mL (≈ 1.43 µM)
MIC90 (Paecilomyces lilacinus): > 8 µg/mL
MIC50 (Acremonium sp.): 4 µg/mL (≈ 11.5 µM)
MIC90 (Acremonium sp.): > 8 µg/mL
MIC50 (Trichoderma): 4 µg/mL (≈ 11.5 µM)
MIC90 (Trichoderma): > 8 µg/mL
MIC50 [4]: 4 µg/mL (≈ 11.5 µM)
MIC90 [4]: > 8 µg/mL
MIC50 (Fusarium reticulatum): 4 µg/mL (≈ 11.5 µM)
MIC90 (Fusarium reticulatum): > 8 µg/mL
MIC50 (Neurospora sitophila): 4 µg/mL (≈ 11.5 µM)
MIC90 (Neurospora sitophila): > 8 µg/mL
MIC50 (Lewia infectoria): 2 µg/mL (≈ 5.73 µM)
MIC90 (Lewia infectoria): > 8 µg/mL
MIC50 (Exophiala dermatitidis): 0.06 µg/mL (≈ 0.172 µM)
MIC90 (Exophiala dermatitidis): > 8 µg/mL
MIC50 (Aureobasidium pullulans): 0.06 µg/mL (≈ 0.172 µM)
MIC90 (Aureobasidium pullulans): > 8 µg/mL
MIC50 (Hortaea werneckii): 0.06 µg/mL (≈ 0.172 µM)
MIC90 (Hortaea werneckii): > 8 µg/mL
MIC50 (Cladosporium): 0.06 µg/mL (≈ 0.172 µM)
MIC90 (Cladosporium): > 8 µg/mL
MIC50 (Scytalidium hyalinum): 0.06 µg/mL (≈ 0.172 µM)
MIC90 (Scytalidium hyalinum): > 8 µg/mL
MIC50 (Lichtheimia corymbifera): > 8 µg/mL
MIC90 (Lichtheimia corymbifera): > 8 µg/mL
MIC50 [5]: > 8 µg/mL
MIC90 [5]: > 8 µg/mL
MIC50 (Rhizomucor): > 8 µg/mL
MIC90 (Rhizomucor): > 8 µg/mL
MIC50 (Saksenaea vasiformis): > 8 µg/mL
MIC90 (Saksenaea vasiformis): > 8 µg/mL
MIC50 (Exophiala jeanselmei): 0.06 µg/mL (≈ 0.172 µM)
MIC90 (Exophiala jeanselmei): > 8 µg/mL
MIC50 (Beauveria bassiana): 4 µg/mL (≈ 11.5 µM)
MIC90 (Beauveria bassiana): > 8 µg/mL
